Measured values collected from several papers.
Protocols differ between the studies behind these lines. pEC50, pIC50: −log10 of the molar value.
Organism: Plasmodium falciparum
Observed: parasite growth

For `CC(C)(C)CNC(=N)CC(O)c1cc2c(F)cc(F)cc2c2cc(C(F)(F)F)ccc12` (centres unmarked), the pIC50 was 5.22 (ELISA; 3D7; 72 h, blood stage).
`COc1cc(/C=C2\CC/C(=C\c3ccc(O)c(OC)c3)C2=O)ccc1O` has a pEC50 of 5.83 (K1; drug-resistant strain, blood stage).
The pIC50 of `N=C(CC(O)c1cc2c(F)cc(F)cc2c2cc(C(F)(F)F)ccc12)NCc1ccc(F)cc1` (centres unmarked) is reported as less than 7.00 (ELISA; 3D7 DD2; blood stage).
For `CO[C@H]1/C=C/O[C@@]2(C)Oc3c(C)c(O)c4c(O)c(c(/C=N/N5CCN(C)CC5)c(O)c4c3C2=O)NC(=O)/C(C)=C\C=C\[C@H](C)[C@H](O)[C@@H](C)[C@@H](O)[C@@H](C)[C@H](OC(C)=O)[C@@H]1C`, the pIC50 was 6.24 (DD2; drug-resistant strain, blood stage).
`CCCCN(CCCC)C(=N)CC(O)c1cc2c(F)cc(F)cc2c2cc(C(F)(F)F)ccc12` (centres unmarked) gave a pIC50 of 5.95 (ELISA; 3D7; 72 h, blood stage).
`CCN(CC)CCCC(C)Nc1ccnc2cc(Cl)ccc12` (centres unmarked) gave a pIC50 of 7.04 (K1; drug-resistant strain).
The pIC50 of `Cc1cc(F)cc(C)c1NC(=N)CC(O)c1cc2c(F)cc(F)cc2c2cc(C(F)(F)F)ccc12` (centres unmarked) is reported as 7.94 (ELISA; 3D7; 72 h, blood stage).
`c1cc([C@H]2CC[C@]3(CC2)OO[C@]2(O3)C3CC4CC(C3)CC2C4)ccc1OCCN1CCOCC1` gave a pIC50 of 7.96 (W2; drug-resistant strain, blood stage).
For `CCCCCCCCNC(C)C(O)c1ccc(SC(C)C)cc1` (centres unmarked), the pIC50 was 7.20 (DD2; drug-resistant strain, blood stage).
`COc1cc(/C=C/C(=O)C(=Cc2ccc(O)cc2)C(=O)/C=C/c2ccc(O)c(OC)c2)ccc1O` gave a pEC50 of 4.88 (K1; drug-resistant strain, blood stage).
The pIC50 of `N=C(CC(O)c1cc2c(F)cc(F)cc2c2cc(C(F)(F)F)ccc12)Nc1ccc(N2CCC(F)(F)CC2)cc1` (centres unmarked) is reported as roughly 7.49 (ELISA; 3D7 DD2; blood stage).
The pIC50 of `C[C@@H]1CC[C@H]2[C@@H](C)C(=O)O[C@@H]3O[C@@]4(C)CC[C@@H]1[C@]32OO4` is reported as 8.04 (DD2; 72 h, drug-resistant strain, blood stage).
`N=C(CC(O)c1cc2c(F)cc(F)cc2c2cc(C(F)(F)F)ccc12)Nc1ccc(-c2ccc(F)cc2)cc1` (centres unmarked) has a pIC50 of 8.09 (ELISA; 3D7; 72 h, blood stage).
For `CO[C@H]1C[C@H](O[C@@H]2/C(C)=C/C[C@@H]3C[C@@H](C[C@]4(CC[C@H](C)[C@@H](C5CCCCC5)O4)O3)OC(=O)[C@@H]3C=C(C)/C(=N/O)[C@H]4OC/C(=C\C=C\[C@@H]2C)[C@]43O)O[C@@H](C)[C@@H]1O`, the pIC50 was 6.75 (DD2; drug-resistant strain, blood stage).
The pEC50 of `COc1cc(/C=C/C(=O)C(=Cc2cccc(O)c2)C(=O)/C=C/c2ccc(O)c(OC)c2)ccc1O` is reported as 4.96 (K1; drug-resistant strain, blood stage).
With `N=C(N)N/N=C/c1c(Cl)cccc1Cl` the pIC50 was 6.03 (K1; drug-resistant strain, blood stage).
For `CCN(CC)CCCC(C)Nc1ccnc2cc(Cl)ccc12` (centres unmarked), the pEC50 was 6.28 (K1; drug-resistant strain, blood stage).
`C[C@@H]1CC[C@H]2[C@@H](C)C(=O)O[C@@H]3O[C@@]4(C)CC[C@@H]1[C@]32OO4` gave a pIC50 of 7.71 (SYBR Green; 3D7; blood stage).
With `COc1cc(/C=C/C(=O)/C=C/c2ccc(O)c(OC)c2)ccc1O` the pEC50 was 5.60 (K1; drug-resistant strain, blood stage).
`CCN1CCN(Cc2ccc(Nc3nc4ccc(Oc5ccnc(NC(=O)C6CCN(C)CC6)c5)cc4n3C)cc2C(F)(F)F)CC1` gave a pIC50 of 7.25 (flow cytometry; DD2; 72 h, blood stage).
